System: not listed separately
Assay: Relative binding affinities for rat adenosine A1 and human adenosine A3 receptors; Selectivity ratio
Settings: not given
In short: (§1)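 Ratio of Ki values: rat A1 ([3H]-(R)-PIA, rat cortical membranes) over human A3 ([125I]AB-MECA, HEK-293 membranes), each Ki derived by Cheng-Prusoff from competition curves.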

In order of rising Ratio:
1. CCOC(=O)c1c(C)nc(-c2ccccc2)c(C(=O)OCc2ccccc2)c1C#Cc1ccccc1  4.2
2. CCOC(=O)C1=C(C)NC(C)=C(C(=O)OC)C1/C=C/c1ccccc1 (stereo not given)  24

Molecular target: Adenosine receptor A2a (Rattus norvegicus) (UniProt P30543)
Assay: Binding affinity for Adenosine A2A receptor in rat striatal membrane with [3H]-CGS- 21680
Type: cell membranes
Set-up: concentration or dose not given beside the values
Settings: Striatum

Adenosine receptor A2a (Rattus norvegicus), sequence (P30543 whole entry): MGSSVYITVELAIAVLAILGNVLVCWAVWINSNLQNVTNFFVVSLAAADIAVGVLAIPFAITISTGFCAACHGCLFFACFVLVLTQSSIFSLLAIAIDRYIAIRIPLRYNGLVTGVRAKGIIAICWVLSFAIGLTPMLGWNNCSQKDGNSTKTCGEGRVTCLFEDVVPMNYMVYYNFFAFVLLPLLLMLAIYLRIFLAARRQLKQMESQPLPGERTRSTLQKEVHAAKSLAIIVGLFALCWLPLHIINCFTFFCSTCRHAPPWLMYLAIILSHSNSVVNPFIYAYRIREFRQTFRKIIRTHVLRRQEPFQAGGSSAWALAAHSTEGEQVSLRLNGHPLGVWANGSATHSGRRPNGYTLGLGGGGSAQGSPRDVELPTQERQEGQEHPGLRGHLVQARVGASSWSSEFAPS

First: CCOC(=O)C1=C(c2ccccc2)N=C(C)/C(=C(/O)OCC)C1C=C(c1ccccc1)c1ccccc1 (stereo not given)
Second: CCO/C(O)=C1\C(C)=NC(c2ccccc2)=C(C(=O)OCc2ccccc2)C1/C=C/c1ccccc1 (stereo not given)
The Inhibition (at concentration M) of the first is lower: 12% for the first, 15% for the second.

`CCOC(=O)C1=C(c2ccccc2)N=C(C)/C(=C(/O)OCc2ccccc2)C1C#Cc1ccccc1` (stereo not given) and `CCO/C(O)=C1\C(C)=NC(c2ccccc2)=C(C(=O)OCc2ccccc2)C1C#Cc1ccccc1` (stereo not given) cannot be ordered by Inhibition (at concentration M): < 10% for the first, < 10% for the second.

First: CCOC(=O)C1=C(c2ccc(C)cc2)N=C(C)/C(=C(/O)OCC)C1/C=C/c1ccccc1 (stereo not given)
Second: CCOC(=O)C1=C(c2ccccc2)N=C(C)/C(=C(/O)OCC)C1C#Cc1ccccc1 (stereo not given)
The Inhibition (at concentration M) of the first is higher: 37% for the first, 26% for the second.

Molecular target: Adenosine receptor A2a (Rattus norvegicus) (UniProt P30543)
Assay: Inhibition of [3H]-CGS- 21680 binding to Adenosine A2A receptor of rat striatal membrane
Set-up: concentration or dose not given beside the values
Settings: concentration not given here

`CCOC(=O)C1=C(c2ccccc2)N=C(C)/C(=C(/O)OCc2ccccc2)C1/C=C/c1ccc([N+](=O)[O-])cc1` (stereo not given) and `CCO/C(O)=C1\C(C)=NC(c2ccccc2)=C(C(=O)OCc2ccccc2)C1/C=C/c1ccc([N+](=O)[O-])cc1` (stereo not given) cannot be ordered by inhibition: < 10% for the first, < 10% for the second.

First: CCOC(=O)C1=C(c2ccccc2)N=C(C)/C(=C(/O)OCC)C1/C=C/c1ccccc1[N+](=O)[O-] (stereo not given)
Second: CCOC(=O)C1=C(c2ccccc2)N=C(C)/C(=C(/O)OCC)C1/C=C/c1ccccc1OC (stereo not given)
The inhibition of the first is lower: < 10% for the first, 17% for the second.

Compared with `CCOC(=O)C1=C(C)NC(C)=C(C(=O)OCc2ccccc2)C1/C=C/c1ccccc1` (stereo not given), `CCOC(=O)C1=C(c2ccsc2)N=C(C)/C(=C(/O)OCC)C1/C=C/c1ccccc1` (stereo not given) is lower in inhibition: 14% for the first, < 10% for the second.

Going from `CCOC(=O)c1c(C)nc(-c2ccccc2)c(C(=O)OCc2ccccc2)c1C#Cc1ccccc1` to `CCOC(=O)C1=C(c2ccccc2)N=C(C)/C(=C(/O)OCC)C1/C=C/c1ccc([N+](=O)[O-])cc1` (stereo not given), the inhibition falls from 43% to 33%.

Compared with `CCOC(=O)C1=C(c2ccc(OC)cc2)N=C(C)/C(=C(/O)OCC)C1/C=C/c1ccccc1` (stereo not given), `CCOC(=O)C1=C(c2ccc(Cl)cc2)N=C(C)/C(=C(/O)OCC)C1/C=C/c1ccccc1` (stereo not given) is higher in inhibition: < 10% for the first, 12% for the second.

`CCOC(=O)C1=C(c2ccoc2)N=C(C)/C(=C(/O)OCC)C1/C=C/c1ccccc1` (stereo not given) gave an inhibition of 35%.

Molecular target: Adenosine receptor A2a (Rattus norvegicus, UniProt P30543)
Assay: Displacement of [3H]-CGS- 21680 from Adenosine A2A receptor of rat striatal membrane
Settings: not given

Adenosine receptor A2a, sequence (P30543 whole entry): as above

In order of rising Ki:
1. CCOC(=O)c1c(C)nc(-c2ccccc2)c(C(=O)OCC)c1/C=C/c1ccccc1  2.4 µM
2. CCO/C(O)=C1\C(C)=NC(c2ccccc2)=C(C(=O)OCc2ccccc2)C1C (stereo not given)  3.15 µM
3. CCO/C(O)=C1\C(C)=NC(C)=C(C(=O)OC)C1CC (stereo not given)  7.89 µM
4. CCOC(=O)C1=C(C)N=C(C)/C(=C(/O)OCC)C1/C=C/c1ccccc1 (stereo not given)  9.23 µM
5. CCOC(=O)C1=C(c2ccccc2)N=C(C)/C(=C(/O)OCC)C1CC (stereo not given)  14.5 µM

Molecular target: T1, Adenosine receptor A1 (Rattus norvegicus) (UniProt P25099)
T1 sequence (whole entry): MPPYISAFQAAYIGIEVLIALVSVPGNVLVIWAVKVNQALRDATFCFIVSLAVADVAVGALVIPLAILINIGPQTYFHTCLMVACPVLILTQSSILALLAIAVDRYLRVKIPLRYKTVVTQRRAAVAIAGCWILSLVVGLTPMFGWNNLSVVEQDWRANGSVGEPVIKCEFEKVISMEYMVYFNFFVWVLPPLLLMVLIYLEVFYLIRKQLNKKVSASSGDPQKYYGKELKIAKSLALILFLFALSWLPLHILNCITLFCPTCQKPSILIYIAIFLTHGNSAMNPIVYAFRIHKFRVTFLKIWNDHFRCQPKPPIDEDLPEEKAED
Assay: Binding affinity for Adenosine A1 receptor of rat cerebral cortex membrane with [3H](R)-PIA.
Type: tissue-based
Settings: not given
In short: (§2)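 Rat cerebral cortex membranes prepared with adenosine deaminase (3 units/mL), preincubated 30 min at 30 °C, with deaminase also present during incubation with [3H]-(R)-PIA. Competitor used at five or more concentrations spanning 3 orders of magnitude.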

For `CCOC(=O)C1=C(c2ccccc2)N=C(C)/C(=C(/O)OCc2ccccc2)C1/C=C/c1ccccc1` (stereo not given), the Inhibition (at concentration M) was < 10%.

System: not listed separately
Assay: Relative affinities for rat adenosine A1 and human adenosine A3 receptors
Settings: not given
In short: as §1

`CCOC(=O)c1c(C)nc(-c2ccccc2)c(C(=O)OCC)c1C` showed a Selectivity ratio of 1.7.

Molecular target: T1, Adenosine receptor A1 (Rattus norvegicus)
Assay: Binding affinity for Adenosine A1 receptor in rat cerebral cortex membrane with [3H](R)-PIA.
Type: cell membranes
Settings: concentration not given here
In short: as §2

Going from `CCOC(=O)C1=C(c2ccccc2)N=C(C)/C(=C(/O)OCc2ccccc2)C1/C=C/c1ccc([N+](=O)[O-])cc1` (stereo not given) to `CCO/C(O)=C1\C(C)=NC(c2ccccc2)=C(C(=O)OCc2ccccc2)C1/C=C/c1ccc([N+](=O)[O-])cc1` (stereo not given), the inhibition rises from < 10% to 33%.

Molecular target: T1, Adenosine receptor A1 (Rattus norvegicus)
Assay: Binding affinity for Adenosine A1 receptor in rat cerebral cortex membrane with [3H]-(R)-PIA.
Type: cell membranes
Settings: not given
In short: as §2

In order of falling Inhibition (at concentration M):
1. CCO/C(O)=C1\C(C)=NC(c2ccccc2)=C(C(=O)OCc2ccccc2)C1/C=C/c1ccccc1 (stereo not given)  35%
2. CCOC(=O)C1=C(c2ccccc2)N=C(C)/C(=C(/O)OCc2ccccc2)C1C#Cc1ccccc1 (stereo not given)  24%

— ChEMBL document CHEMBL1129404, “6-phenyl-1,4-dihydropyridine derivatives as potent and selective A3 adenosine receptor antagonists” (J Med Chem, 1996)
